In ChEMBL document CHEMBL5252634, “Design, synthesis and in vitro cytotoxicity evaluation of indolo-pyrazoles grafted with thiazolidinone as tubulin polymerization inhibitors” (RSC Med Chem, 2023):
Active and inactive are the calls of the source. The calls are words filed in the database; no cut-off is given here.

What was measured:
[1] = tested on: SK-MEL-28; experiment: Induction of apoptosis in human SK-MEL-28 cells assessed as nuclear condensation at 1.73 to 6.92 uM incubated for 48 hrs by DAPI staining based fluorescence microscopy; type: functional, cell-based; details: dose 1.73-6.92 µM
Summary of the method: (§1)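 SK-MEL-28 exposed 48 h, then PBS-washed, fixed in 4% paraformaldehyde, permeabilized with 0.1% Triton X for 15 min and stained with 10 µg/mL DAPI. Nuclei viewed by fluorescence (ex 359/em 461 nm), 20X, with untreated controls.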

[2] = tested on: SK-MEL-28; experiment: Induction of apoptosis in human SK-MEL-28 cells assessed as apoptotic body formation at 1.73 to 6.92 uM incubated for 48 hrs by AO/EB staining based fluorescence microscopy; type: functional, cell-based; details: dose 1.73-6.92 µM
Summary of the method: (§2)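 SK-MEL-28 plated at 1×10^6 cells/mL and treated at several concentrations for 48 h. Acridine orange and ethidium bromide added at 10 µg/ml, and cells imaged at once by fluorescence microscopy (ex 488/em 550 nm), 20X.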

[3] = Selectivity index, ratio of IC50 for cytotoxicity against human BEAS-2B cells to IC50 for cytotoxicity against human A549 cells; type: functional
[4] = Cytotoxicity against human BEAS-2B cells assessed as reduction in cell viability measured after 48 hrs by MTT assay; type: toxicity, cell-based
Summary of the method: (§3)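 Cells kept in medium with 10% FBS and 1% antibiotic–antimycotic at 37 °C, 5% CO2. Seeded at 3000–4000 cells/well, grown overnight, then given fresh medium with a range of concentrations (diluted from 10 mM DMSO stocks) for 48 h. MTT (0.5 mg/mL) added for 3–4 h at 37 °C. Formazan dissolved in DMSO and absorbance read at 570 nm.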

[5] = tested on: SK-MEL-28; experiment: Potency index, ratio of sunitinib IC50 to test compound IC50 for cytotoxicity against human SK-MEL-28 cells assessed as reduction in cell viability measured after 48 hrs by MTT assay; type: functional
[6] = tested on: SK-MEL-28; experiment: Induction of cell cycle arrest in human SK-MEL-28 cells assessed as accumulation of cells at G2/M phase at 6.92 uM incubated for 48 hrs by flow cytometry (reference value: 13.14%); type: functional
[7] = target: Tubulin (Homo sapiens) (UniProt P68371+Q9H4B7+P0DPH7+P68366+Q13509+Q71U36+P04350+Q3ZCM7+P07437+P68363+Q9BQE3+Q6PEY2+Q13885+Q9BVA1+Q9BUF5); experiment: Inhibition of tubulin polymerization (unknown origin) at 1.73 to 6.92 uM measured after 1 hr relative to control; type: protein-complex assay; details: dose 1.73-6.92 µM
Summary of the method: (§4)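 Fluorescence-based tubulin polymerization kit: tubulin, GTP and tubulin glycerol buffer mixed and added to compound (from 10x stocks), enhancer and inhibitor reference standards, and blanks in a plate prewarmed to 37 °C. Read kinetically for 1 h at ex 360/em 450 nm.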

[8] = tested on: SK-MEL-28; experiment: Induction of cell cycle arrest in human SK-MEL-28 cells assessed as accumulation of cells at S phase at 3.46 uM incubated for 48 hrs by flow cytometry (reference value: 6.34%); type: functional
[9] = tested on: SK-MEL-28; experiment: Induction of cell cycle arrest in human SK-MEL-28 cells assessed as accumulation of cells at G0/G1 phase at 3.46 uM incubated for 48 hrs by flow cytometry (reference value: 79.59%); type: functional
[10] = tested on: SK-MEL-28; experiment: Induction of cell cycle arrest in human SK-MEL-28 cells assessed as accumulation of cells at G0/G1 phase at 6.92 uM incubated for 48 hrs by flow cytometry (reference value: 79.59%); type: functional
[11] = tested on: SK-MEL-28; experiment: Induction of cell cycle arrest in human SK-MEL-28 cells assessed as accumulation of cells at G2/M phase at 1.73 uM incubated for 48 hrs by flow cytometry (reference value: 13.14%); type: functional
[12] = tested on: SK-MEL-28; experiment: Induction of apoptosis in human SK-MEL-28 cells assessed as horseshoe-shaped nucleus at 1.73 to 6.92 uM incubated for 48 hrs by DAPI staining based fluorescence microscopy; type: functional, cell-based; details: dose 1.73-6.92 µM; summary of the method: as §1
[13] = tested on: SK-MEL-28; experiment: Induction of cell cycle arrest in human SK-MEL-28 cells assessed as accumulation of cells at S phase at 6.92 uM incubated for 48 hrs by flow cytometry (reference value: 6.34%); type: functional
[14] = tested on: SK-MEL-28; experiment: Induction of apoptosis in human SK-MEL-28 cells assessed as increase in ROS level incubated for 48 hrs by DCFDA staining based fluorescence microscopic assay; type: functional, cell-based; details: dose 1.73-6.92 µM
Summary of the method: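 SK-MEL-28 seeded at 1×10^6 cells/well and treated at several concentrations for 48 h at 37 °C. DCFDA (10 µM) loaded for 30 min at 37 °C, excess washed off with PBS, and green DCF fluorescence imaged (ex 498/em 530 nm), 20X.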

[15] = tested on: SK-MEL-28; experiment: Induction of apoptosis in human SK-MEL-28 cells assessed as increase in red fluorescence at 1.73 to 6.92 uM incubated for 48 hrs by AO/EB staining based fluorescence microscopy; type: functional, cell-based; details: dose 1.73-6.92 µM; summary of the method: as §2
[16] = tested on: SK-MEL-28; experiment: Induction of cell cycle arrest in human SK-MEL-28 cells assessed as accumulation of cells at G0/G1 phase at 1.73 uM incubated for 48 hrs by flow cytometry (reference value: 79.59%); type: functional
[17] = Selectivity index, ratio of IC50 for cytotoxicity against human BEAS-2B cells to IC50 for cytotoxicity against mouse B16-F10 cells; type: functional
[18] = tested on: SK-MEL-28; experiment: Induction of cell cycle arrest in human SK-MEL-28 cells assessed as accumulation of cells at S phase at 1.73 uM incubated for 48 hrs by flow cytometry (reference value: 6.34%); type: functional
[19] = tested on: B16-F10; experiment: Cytotoxicity against mouse B16-F10 cells assessed as reduction in cell viability measured after 48 hrs by MTT assay; type: functional, cell-based; details: B16-F10, 48 h; summary of the method: as §3
[20] = tested on: SK-MEL-28; experiment: Induction of apoptosis in human SK-MEL-28 cells assessed as change in cell shape at 1.73 to 6.92 uM after 48 hrs by phase contrast microscopic analysis; type: functional, cell-based; details: dose 1.73-6.92 µM
Summary of the method: (§5)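 SK-MEL-28 cells plated at 1×10^6 cells/mL, allowed to adhere overnight, then exposed to several concentrations for 48 h. Bright-field imaging at 20X to score cell shrinkage, deformation and viable cell number.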

[21] = tested on: SK-MEL-28; experiment: Induction of apoptosis in human SK-MEL-28 cells assessed as reduction in live cells at 1.73 to 6.92 uM after 48 hrs by phase contrast microscopic analysis; type: functional, cell-based; details: dose 1.73-6.92 µM; summary of the method: as §5
[22] = tested on: SK-MEL-28; experiment: Induction of apoptosis in human SK-MEL-28 cells assessed as cellular shrinkage at 1.73 to 6.92 uM after 48 hrs by phase contrast microscopic analysis; type: functional, cell-based; details: dose 1.73-6.92 µM; summary of the method: as §5
[23] = tested on: SK-MEL-28; experiment: Induction of apoptosis in human SK-MEL-28 cells assessed as budding nucleus at 1.73 to 6.92 uM incubated for 48 hrs by DAPI staining based fluorescence microscopy; type: functional, cell-based; details: dose 1.73-6.92 µM; summary of the method: as §1
[24] = tested on: HCT-116; experiment: Cytotoxicity against human HCT-116 cells assessed as reduction in cell viability measured after 48 hrs by MTT assay; type: functional, cell-based; details: HCT-116, 48 h; summary of the method: as §3
[25] = tested on: SK-MEL-28; experiment: Induction of apoptosis in human SK-MEL-28 cells assessed as early apoptotic cells measured after 48 hrs by annexin-V-FITC/PI double staining based flow cytometric analysis; type: functional, cell-based; details: dose 1.73-6.92 µM
Summary of the method: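 1×10^6 SK-MEL-28 cells treated at various concentrations for 48 h. Cells trypsinized with supernatant retained and washed twice in ice-cold PBS. Stained with annexin V-FITC and PI in binding buffer for 15 min at room temperature in the dark, kept on ice, and analysed by flow cytometry.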

[26] = tested on: SK-MEL-28; experiment: Induction of apoptosis in human SK-MEL-28 cells assessed as blebbing nucleus at 1.73 to 6.92 uM incubated for 48 hrs by DAPI staining based fluorescence microscopy; type: functional, cell-based; details: dose 1.73-6.92 µM; summary of the method: as §1
[27] = tested on: A549; experiment: Cytotoxicity against human A549 cells assessed as reduction in cell viability measured after 48 hrs by MTT assay; type: functional, cell-based; details: A549, 48 h; summary of the method: as §3
[28] = Selectivity index, ratio of IC50 for cytotoxicity against human BEAS-2B cells to IC50 for cytotoxicity against human SK-MEL-28 cells; type: functional
[29] = target: Tubulin; experiment: Inhibition of tubulin polymerization (unknown origin) at 1.73 to 6.92 uM measured after 1 hr; type: protein-complex assay, Homo sapiens; summary of the method: as §4
[30] = tested on: SK-MEL-28; experiment: Induction of apoptosis in human SK-MEL-28 cells assessed as nucleus fragmentation at 1.73 to 6.92 uM incubated for 48 hrs by DAPI staining based fluorescence microscopy; type: functional, cell-based; details: dose 1.73-6.92 µM; summary of the method: as §1
[31] = tested on: SK-MEL-28; experiment: Induction of apoptosis in human SK-MEL-28 cells assessed as cell membrane disruption at 1.73 to 6.92 uM incubated for 48 hrs by AO/EB staining based fluorescence microscopy; type: functional; details: dose 1.73-6.92 µM; summary of the method: as §2
[32] = tested on: SK-MEL-28; experiment: Induction of apoptosis in human SK-MEL-28 cells assessed as morphological changes measured after 48 hrs by AO/EB staining based microscopic analysis; type: functional, cell-based; details: dose 1.73-6.92 µM; summary of the method: as §2
[33] = Selectivity index, ratio of IC50 for cytotoxicity against human BEAS-2B cells to IC50 for cytotoxicity against human HCT-116 cells; type: functional
[34] = tested on: SK-MEL-28; experiment: Induction of cell cycle arrest in human SK-MEL-28 cells assessed as accumulation of cells at G2/M phase at 3.46 uM incubated for 48 hrs by flow cytometry (reference value: 13.14%); type: functional
[35] = tested on: SK-MEL-28; experiment: Cytotoxicity against human SK-MEL-28 cells assessed as reduction in cell viability measured after 48 hrs by MTT assay; type: functional, cell-based; details: SK-MEL-28, 48 h; summary of the method: as §3
[36] = tested on: PC-3; experiment: Cytotoxicity against multidrug resistance human PC-3 cells assessed as cell growth inhibition; type: functional, cell-based
[37] = Cytotoxicity against multidrug resistance human U87 cells assessed as cell growth inhibition; type: functional, cell-based, U-87MG ATCC; details: U-87 MG
[38] = tested on: SK-OV-3; experiment: Cytotoxicity against multidrug resistance human SK-OV-3 cells assessed as cell growth inhibition; type: functional, cell-based

## O=C1CS/C(=N\c2cc(-c3c[nH]c4ccccc34)nn2-c2cccc(Cl)c2)N1
[1]
  Activity: Active
[2]
  Activity: Active
[3]
  Ratio IC50: 1.38
[4]
  IC50 at 48 h: 15.9 µM
[5]
  Ratio IC50: 1.5
[6]
  Activity: 16.39%
[7]
  inhibition: 60%
[8]
  Activity: 6.73%
[9]
  Activity: 77.33%
[10]
  Activity: 77.01%
[11]
  Activity: 14.31%
[12]
  Activity: Active
[13]
  Activity: 5.7%
[14]
  Activity: Dose-Dependent Effect
[15]
  Activity: Active
[16]
  Activity: 77.35%
[17]
  Ratio IC50: 1.47
[18]
  Activity: 6.73%
[19]
  IC50: 10.8 µM
[20]
  Activity: Active
[21]
  Activity: Active
[22]
  Activity: Active
[23]
  Activity: Active
[24]
  IC50: 9.02 µM
[25]
  Activity: Dose-Dependent Effect
[26]
  Activity: Active
[27]
  IC50: 11.5 µM
[28]
  Ratio IC50: 4.59
[29]
  IC50: < 1.73 µM
[30]
  Activity: Active
[31]
  Activity: Active
[32]
  Activity: Dose-Dependent Effect
[33]
  Ratio IC50: 1.76
[34]
  Activity: 16.11%
[35]
  IC50: 3.46 µM

## CCn1cc(-c2cc(/N=C3/NC(=O)CS3)n(-c3ccc(Cl)cc3)n2)c2ccccc21
[4]
  IC50 at 48 h: > 50 µM
[19]
  IC50: > 50 µM
[24]
  IC50: 37.9 µM
[27]
  IC50: 38.7 µM
[35]
  IC50: 29.7 µM

## COc1ccc2[nH]cc(-c3cc(/N=C4/NC(=O)CS4)n(-c4cccc(Cl)c4)n3)c2c1
[4]
  IC50 at 48 h: 21.7 µM
[19]
  IC50: > 50 µM
[24]
  IC50: 10.8 µM
[27]
  IC50: 22.6 µM
[35]
  IC50: 6.22 µM

## O=C(Nc1ccncc1)C(=O)c1cn(Cc2ccc(Cl)cc2)c2ccccc12 [INDIBULIN]
[36]
  IC50: 0.064 µM
[37]
  IC50: 0.077 µM
[38]
  IC50: 0.036 µM

## Cn1cc(-c2cc(/N=C3/NC(=O)CS3)n(-c3ccc(Cl)cc3)n2)c2cc(Br)ccc21
[4]
  IC50 at 48 h: > 50 µM
[19]
  IC50: 11.3 µM
[24]
  IC50: 13.5 µM
[27]
  IC50: 19.2 µM
[35]
  IC50: 26.9 µM

## O=C1CS/C(=N\c2cc(-c3cn(Cc4ccccc4)c4ccccc34)nn2-c2cccc(Cl)c2)N1
[4]
  IC50 at 48 h: > 50 µM
[19]
  IC50: > 50 µM
[24]
  IC50: > 50 µM
[27]
  IC50: > 50 µM
[35]
  IC50: > 50 µM
